Assay: Toxicity liver stage against HepG2, at 10uM
Type: cell-based
Set-up: test concentration 10 uM, cell line HepG2-A16-CD81EGFP
Details: human, HepG2-A16-CD81EGFP cells; read-out: INHIBITION
Method in brief: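 Uninfected HepG2-A16-CD81EGFP cells, 3 × 10^3 per well, 1536-well, plated on prespotted compound at 10 μM final, parasite-free screening media added to match infected plates; puromycin 10 μM positive, DMSO 0.5% negative; run in parallel with 48 h PbLuc assay at 37 °C, 5% CO2; viability by CellTiter-Glo luminescence, normalized to controls.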

| Compound | cytotoxicity at 10 µM |
| --- | --- |
| CC(=O)N1CCN(CCCOc2ccccc2F)CC(C(N)=O)C1 (stereo not given) | -28.7% |
| CCN1CCOC(CNCc2ccccc2OCC(=O)N(C)C)C1 (stereo not given) | -15.4% |
| CCC1=N[C@@]2(CC[C@@H]3CN(Cc4ccccc4F)C[C@@H]32)C(=O)N1CC | -12.4% |
| COCc1nc(CNc2cccc(-c3ncon3)c2)cs1 | 1.22% |
| Cc1cccnc1C(Cc1ccsc1)NCc1cnc(N(C)C)nc1 (stereo not given) | 5.24% |
| COc1ccc(C(=O)N(C)Cc2cc(C)on2)c(F)c1 | -5.2% |
| CC(c1ccco1)N(C)Cc1cccc(C(=O)Nc2nccn2C)c1 (stereo not given) | -7.33% |
| CNC(=O)CN1CCC(c2nn(C)c(=O)n2-c2ccccc2)CC1 | -14% |
| Cc1oc(C(C)C)cc1C(=O)N1CCN(c2cnn(C)c(=O)c2)CC1 | 1.27% |
| O=C(COc1cccc2c1CCC2=O)NCCc1cccs1 | 0.79% |
| CN1CC(=O)N(c2ccccc2)CC12CCN(Cc1nccs1)C2 (stereo not given) | 3.33% |
| CCN(CC)S(=O)(=O)c1cc2c3c(c1)c(C)cc(=O)n3CC2 | 5.45% |
| COc1nn(C)c2c1CCCN(C(=O)COc1ccccc1)C2 | 3.91% |
| COc1ccc(C2Nc3ccccc3N=C3CNC(=O)C32)cc1OC (stereo not given) | 5.56% |
| Cc1cnn(CCNCc2ccc(OCC(N)=O)cc2)c1 | -0.86% |
| Cc1nn(C)cc1CN(C)C(=O)c1ccccn1 | 4.12% |
| COc1cccc2c1OCC(C(=O)NC1CCN(S(C)(=O)=O)CC1)C2 (stereo not given) | -10.7% |
| CN(Cc1ccncc1)CC(c1cccs1)N1CCOCC1 (stereo not given) | -15.7% |
| CCOc1ccccc1C(=O)NCc1nncn1C1CC1 | 3.3% |
| Cc1ccc(SCCN(C)C(=O)c2cn(C3CCC(N)CC3)nn2)cc1 (stereo not given) | -8.59% |
| Cc1cc(CNc2ccc3nc(C4CC4)sc3c2)no1 | 0.981% |
| COc1cccc(CC2CCCN2Cc2nccn2C)c1 (stereo not given) | -6.16% |

| Compound | cytotoxicity at 10 µM |
| --- | --- |
| CN1CCN(C(=O)C2CCN(c3cccnn3)CC2)CC1 | -0.353% |
| COc1cc(NC(=O)CCn2nc(-c3cccs3)oc2=O)cc(OC)c1 | 2.9% |
| Cc1cnn(C2CN(CC(=O)NCc3ccccn3)C2)c1 | -10.9% |
| CC(=O)N1CCN([C@@H]2CN(C(=O)Cc3ccccc3C)C[C@H]2O)CC1 | -6.94% |
| CC(CNC(=O)c1c[nH]nn1)Oc1ccc(Cl)cc1 (stereo not given) | 9.27% |
| Cc1cc(N(C)C)nc(C2(C)CCCN2C(=O)c2ccn(C)n2)n1 (stereo not given) | -1.06% |
| CN1CCCC1CNC(=O)CCCOc1ccc(Br)cc1 (stereo not given) | -7.69% |
| CNC(=O)c1cc(C)n(-c2ccccc2)n1 | -0.142% |
| COc1c(CNC2CCC(O)CC2)c(C(C)C)nn1C (stereo not given) | -6.59% |
| CCC(Oc1ccc(N(C)S(C)(=O)=O)cc1)C(=O)NC (stereo not given) | 0.0646% |
| Cc1ccc(C(=O)NC(C)Cn2cccn2)c(=O)[nH]1 (stereo not given) | -2.16% |
| COCC1c2nnn(CC3CC3)c2CCN1C(=O)c1cc(C)[nH]c1C (stereo not given) | -140% |
| Cc1cc(C)c(CN2CCCC23Cc2ccccc2CNC3=O)c(C)c1 (stereo not given) | 10.8% |
| CN(C)Cc1cccc(-c2cccnc2C(=O)NCc2ccccn2)c1 | 5.39% |
| Cc1cc2cc(C(=O)N[C@@H]3CC[C@@H](N4CCOCC4)[C@@H]3O)ccc2o1 | -1.85% |
| O=C1CCC2(CCN(Cc3cscn3)CC2)CN1C1CCC(O)CC1 (stereo not given) | -4.33% |
| OCC1CCC2(CC1)CN(Cc1ccsc1)Cc1ccccc1O2 (stereo not given) | -3.78% |
| CN1CCN(c2ccc(F)cc2NC(=O)NCC[S+](C)[O-])CC1 (stereo not given) | -10.7% |
| Cn1nnnc1SC1CCCN(c2ccccc2Cl)C1=O (stereo not given) | 3.71% |
| O=C(c1ccccc1)N1CCOC2(CCN(Cc3cccs3)CC2)C1 | 0.64% |
| CCOc1ccccc1CNC(=O)N1CCC(Cc2cnn(C)c2)C1 (stereo not given) | -7.3% |
| Cn1cc(N2CCC3(CCN(S(=O)(=O)C4CC4)C3)C2=O)cn1 (stereo not given) | -2.45% |

| Compound | cytotoxicity at 10 µM |
| --- | --- |
| Cc1occc1C(=O)N1CCC2(CC1)C(c1cnn(C)c1)CC(=O)N2C (stereo not given) | 5.66% |
| O=C(c1cnccn1)N1C[C@@H](c2ccccc2)[C@@]2(CCNC2=O)C1 | -1.59% |
| O=C(NCc1ccnc(OCC(F)(F)F)c1)NCC1CCOC1 (stereo not given) | -3.22% |
| COC(=O)C(NC(=O)CC(C)C)c1cc(F)ccc1F (stereo not given) | -0.481% |
| O=C(C1CCCCC1)N1CCC2(COc3ncccc3S(=O)(=O)N2)C1 (stereo not given) | 11.3% |
| N#Cc1c(C2CCOC2)cc(-c2ccc(N3CCCCC3)cc2)nc1N (stereo not given) | -8.78% |
| O=C(NCc1ccc(Cl)cc1)N1CCN(CC(O)C2CC2)CC1 (stereo not given) | 8.66% |
| COc1ccc(C(=O)N2C[C@@H]3CC[C@H]2CN(C)C3)cc1Cl | 5.79% |
| CC(C)c1nnc2n1CCN(Cc1ccc3c(c1)OCO3)CC2 | 1.67% |
| COCCN(Cc1ccc(C)o1)C(=O)Nc1ncc(C)s1 | 10% |
| Fc1ccc(N2CCN(CCCc3cn[nH]c3)CC2)cc1 | -144% |
| CN(C)[C@@H]1CN(C(=O)CCc2ccccc2)[C@@H]2CCCO[C@H]12 | -3.02% |
| CC(C)CNC(=O)c1c(-n2cnnn2)sc2c1CCC2 | -4.56% |
| CCOC1COC2(CCN(Cc3ccc(F)cc3)CC2)C1 (stereo not given) | -0.508% |
| CC[C@H]1CN(S(=O)(=O)c2ccccc2)CC[C@H]1CC(=O)O | 1.7% |
| O=C(Cc1ccsc1)N1CCc2ccc(=O)n(CC3CC3)c2CC1 | 6.13% |
| c1cncc(N2CCC(c3ccncc3)CC2)c1 | 2.59% |
| Cc1ncncc1C(=O)N1CCCC(c2[nH]ncc2S(C)(=O)=O)C1 (stereo not given) | -4.41% |
| COCCN(c1ccncc1)S(=O)(=O)c1cc(C)c(F)cc1F | -6.54% |
| CC(C)c1ccc(NC2CCCN(Cc3ccncc3)C2)cc1 (stereo not given) | -10.8% |
| CC(CNc1cncc(-n2cccn2)n1)N(C)c1ccccc1 (stereo not given) | -4.48% |
| Cc1nn(C)c(C)c1C1CCCN1C(=O)c1ccnc(N(C)C)c1 (stereo not given) | -5.42% |

| Compound | cytotoxicity at 10 µM |
| --- | --- |
| CSCC[C@@H]1CN2CCC[C@H]2CN1Cc1coc2ccc(C)cc2c1=O | 2.89% |
| O=C(CCNC1(c2nccs2)CCCC1)N1CCOCC1 | 0.79% |
| Cc1cc(N2CCCN(C(=O)CSCC3CC3)CC2)ccn1 | -1.9% |
| O=C(O)c1cc2c(nc1-c1ccncc1)CCN(Cc1ccoc1)CC2 | -70.9% |
| CNC(=O)c1nc2c(s1)CCN(C(=O)c1cccc(OC)c1)CC2 | 9.84% |
| NC(=O)c1ccc(C2CCCN2C(=O)CCc2nc3ccccc3s2)s1 (stereo not given) | -8.8% |
| Cc1cccc(CN2CCC3(CC2)NC(=O)C[C@H]3c2cnn(C)c2)n1 | 4.53% |
| CCc1ccc(C(=O)NC(C)c2ccc(S(C)(=O)=O)c(F)c2)o1 (stereo not given) | 17.2% |
| O=C(c1nc2c(s1)CCCN2CC1CC1)N1CCOCC1 | 11.2% |
| C[C@@H]1CN(CC(C)(C)N2CCCCC2)C[C@@]1(O)C1CC1 | -0.519% |
| CCOc1ccc(OCc2nccc(-c3cc(C(=O)O)ccn3)n2)cc1 | -11.8% |
| Cc1[nH]c2ccccc2c1-c1ccnc(N[C@H](CO)CC(C)C)n1 | 0.97% |
| O=C1COC2(CCN(CC3CC3)CC2)CN1c1ccccc1 | -14.6% |
| CC(=O)N1CCCC(C(=O)NCc2noc(Cc3ccccc3)n2)C1 (stereo not given) | 3.02% |
| CO[C@@H]1CN(c2ccccc2)S(=O)(=O)[C@@]12CCN(S(C)(=O)=O)C2 | 2.21% |
| COCCN1C(=O)C2(CCC(C(=O)Nc3ccc(C)cc3)CC2)N=C1C (stereo not given) | 12.3% |
| CC1CN(C(=O)c2cnn(-c3ccccn3)c2C(C)C)CC(C)(C)O1 (stereo not given) | -3.09% |
| CCN1CCN(C2CCN(CC(=O)NCC(F)(F)F)CC2)C1=O | -2.99% |
| COCCNC(=O)C[C@@H]1COC[C@H]2CN(Cc3cccnc3)C[C@@H]12 | 2.13% |
| CCN(Cc1nccn1C)C(=O)c1ccc(NCCc2c[nH]cn2)nc1 | -2.5% |
| CC(C)CN1C(=O)C2(CCCC2)NC1c1c[nH]nc1-c1cccnc1 (stereo not given) | 7.76% |
| O=C(c1cc(-c2ccc(O)cc2)n[nH]1)N1CCCC1c1cccnc1 (stereo not given) | -4.09% |

| Compound | cytotoxicity at 10 µM |
| --- | --- |
| c1csc(-c2noc(C3CCCOC3)n2)c1 (stereo not given) | 7.39% |
| CC(CO)(NC(=O)Nc1nncs1)C1CCCCC1 (stereo not given) | 4.17% |
| CC(O)CNC(=O)NCCCN1CCN(c2ncccn2)CC1 (stereo not given) | -48.8% |
| Cc1nc(CN2CCN(C(=O)CCc3cccc(Cl)c3)CC2)no1 | 2.93% |
| Cn1cc(C(=O)NCC(Cc2cccc(F)c2)N2CCCCC2=O)nn1 (stereo not given) | -1.13% |
| COc1cccc(-n2cc3[nH]c(=O)[nH]n3c2=O)c1 | -6.47% |
| COc1cccc2c1OCC(C(=O)NCc1nc3c(s1)CCCC3)C2 (stereo not given) | -43.3% |
| CC(=O)N1CCCCC1c1nc(N)ncc1-c1ccccc1 (stereo not given) | -0.233% |
| Cc1nc2c(c(NC(C)C)n1)CCN(Cc1cccnc1)CC2 | 6.4% |
| CN(C)S(=O)(=O)N1CC[C@@H]2CN(Cc3cnn(C)c3)C[C@@H]2C1 | 13.5% |
| COc1ccc(CN(CC2CCCO2)C(=O)CN2CCOC2=O)cc1 (stereo not given) | -1.39% |
| COCCN1CCO[C@@H]2CN(Cc3ccc(C)o3)C[C@@H]2C1 | -7.24% |
| CC(C)n1cc(CN2CCCN(C(=O)c3ccoc3)CC2)cn1 | -3.44% |
| CN(Cc1cccnc1)CC1CNCc2nccn2C1 (stereo not given) | -77.2% |
| O=C(c1cccnc1)N1CCN2C[C@H](Oc3cncnc3)C[C@H]2C1 | 8.1% |
| COc1ccccc1C(=O)NC(CC(=O)O)c1cccs1 (stereo not given) | -0.337% |
| CC(NC(=O)CCn1cccn1)c1cccs1 (stereo not given) | -3.57% |
| COc1ccccc1NC(=O)c1[nH]nc(C(C)C)c1Br | 8.24% |
| CN(C)CCN1CCCC12CCCN(Cc1ccco1)C2 (stereo not given) | 10.3% |
| Cc1nc(Nc2nnc(C)s2)cc(C2CCCN2S(C)(=O)=O)n1 (stereo not given) | -11.9% |
| CC(C(=O)N1CCCN(Cc2ccc(C#N)cc2)CC1)n1cncn1 (stereo not given) | 2.6% |
| CC(C)NC(=O)CC1COC2(CCN(Cc3ccsc3)CC2)C1 (stereo not given) | -1.6% |

From ChEMBL document CHEMBL4513216, “Probing the Open Global Health Chemical Diversity Library for Multistage-Active Starting Points for Next-Generation Antimalarials” (ACS Infect Dis, 2020)
